Assay results published in the EternaBench riboswitch data.

What was measured:
MS2 coat protein [1] = assay: apparent Kd, MS2 coat protein; higher = weaker binding; RNA-MaP array; theophylline 2 mM where present
Procedure, shortened: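 Two titrations, one without ligand and one with constant ligand, were run with SNAP-549-labelled MS2 coat protein from 0.7 or 1.5 nM, doubling to 3 µM. The targets were designs transcribed by stalled E. coli RNA polymerase on Illumina sequencing-chip clusters, in 100 mM Tris-HCl pH 7.5, 80 mM KCl, 4 mM MgCl2, BSA, DTT, yeast tRNA and Tween-20. The apparent Kd is the median of filtered per-cluster binding-curve fits, with green signal normalised to red-channel RNA signal and control-cluster median Fmax.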

MS2 coat protein [2] = assay: apparent Kd, MS2 coat protein; higher = weaker binding; RNA-MaP array
Procedure, shortened: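 Designed RNAs were transcribed on an Illumina sequencing chip from sequenced DNA templates. They were incubated at room temperature with fluorescently labeled MS2 coat protein at 1.5 nM to 3 μM, for 0.8–1.5 h at the lowest to 10–20 min at the highest concentrations, in Tris-HCl pH 7.5 buffer with KCl, MgCl2, BSA, DTT, tRNA and Tween20, with or without input ligand. Apparent Kd is the median of per-cluster binding-curve fits. Designs measured on fewer than 10 clusters were excluded.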

[3] = designed as: ON switch for theophylline, no ligand
[4] = ligand present: theophylline, designed as: ON switch for theophylline
[5] = designed as: OFF switch for theophylline, no ligand
[6] = ligand present: theophylline, designed as: OFF switch for theophylline
[7] = designed as: OFF switch for flavin mononucleotide, no ligand
[8] = ligand present: flavin mononucleotide, designed as: OFF switch for flavin mononucleotide
[9] = designed as: ON switch for flavin mononucleotide, no ligand
[10] = ligand present: flavin mononucleotide, designed as: ON switch for flavin mononucleotide

| Sequence | apparent Kd (MS2 coat protein [1]; [3]) [nM] | apparent Kd (MS2 coat protein [1]; [4]) [nM] | apparent Kd (MS2 coat protein [1]; [5]) [nM] | apparent Kd (MS2 coat protein [1]; [6]) [nM] | also measured |
| --- | --- | --- | --- | --- | --- |
| ACACAUGAGGAUCACCCAUGUUCAAUAGAUACCAGUGAUACGGUGCACCCUUGGCAGCUGUUGCUGAGUGAUGGUUCCCUCGGUA | 41.3 | 65.4 | – | – | – |
| AUGCACCUCGUCCAGGCAAUCUUUAGUGAUACCAGCUAACUCCUUGGCCCUUGGCAGCACAUGAGGAUCACCCAUGUGCGACAUC | – | – | 11.9 | 14 | – |
| AAUAACAUGAGGAUCACCCAUGUAAAAGAUACCAGAGUGAUGAUCCUCCCUUGGCAGCUUAACGCUGAUUGAUUACAAUCAGCGA | 57.6 | 173 | – | – | – |
| GAGCUGAUGUAGAGUGGAUAUCCUUGAGAUACCAGUACAGAAAUGUACCCUUGGCAGCUCUUCUUUACAUGAGGAUCACCCAUGU | – | – | 13.1 | 17.5 | – |
| AGGCAGUAGGUGAUCCACUGCCAAGGUGAUACCAGCAUCGAAAGAUGCCCUUGGCAGCACCAACAUGAGGAUCACCCAUGUAAUA | 108 | 663 | – | – | – |
| AUUAUCAUGGUCAUAUAUAUUUCGUCAGAUACCAGACUAGAUAUAGUCCCUUGGCAGCUGUUACAUGAGGAUCACCCAUGUUAUA | – | – | 116 | – | – |
| ACUUUGUCGGGUGAUACCAGCCUCGGCACAUCUCGUGCCGAACAUGAGGAUCACCCAUGUGGCCCUUGGCAGCACAUGACAAAUC | 341 | 59.5 | – | – | – |
| ACAUGAGGAUCACCCAUGUAAGGUCUUGAUACCAGACGAGAAGUAGUCCCUUGGCAGCAAAUACGUGAGGGUCACACAUGUGUAA | – | – | 23 | 46 | – |
| CGAGUCCGCUGAUGGGCUAAGUCAGGUGAUACCAGCCACUCCCGCGGCCCUUGGCAGCACAUGAGGAUCACCCAUGUAGGGCUUG | – | – | 19.6 | 338 | – |
| AUCGUACCUGAGGAUACCAGCAUGUGAUCAUAACAUGAGGAUCACCCAUGUAAUCAGUGAUGCCCUUGGCAGCUUAGUCGAUACA | 75.5 | 45.2 | – | – | – |
| UGACAUUGCUCAGAUACCAGACAUGAGGAUCACCCAUGUACCAAGGUAAAGAAAUAACGUGUCCCUUGGCAGCUGAGCAAUGUCU | – | – | 10.1 | 98.8 | – |
| ACGUCCAGGUUAAUCGUGGACAUGGUCGAUACCAGUAUUUUAAUCUACCCUUGGCAGCGACAUGAGGAUCACCCAUGUGCGAUGA | – | – | 12.5 | 23.4 | – |
| UUAUUUAUAAUGGAUACCAGUCGUAUGGCCCGGCAUCCUGACAUGAGGAUCACCCAUGUCGACCCUUGGCAGCUGUUAUGGGUUU | – | – | 13.5 | 20 | – |
| AUAAGUACGUCAGAUACCAGACAGCCAGACUUACAUGAGGAUCACCCAUGUGGAUGGACGGUCCCUUGGCAGCUGGCCGCAAAAG | 213 | 14.2 | – | – | – |
| AGUGUUAUAACUGAUACCAGACCUUUGCUUAUACAUGAGGAUCACCCAUGUAAAAUGGCGGUCCCUUGGCAGCAGAGAAUACACA | 33.5 | 12.5 | – | – | – |
| UUUUAACAUGAGGAUCACCCAUGUAAUGAUACCAGAGACGAAAGUCUCCCUUGGCAGCAUAAUCAUUACAUGAGAUGGAAACAUC | 30.6 | 116 | – | – | – |
| UCGCUCGCCGGAAGGCGAGCGAGUUGCGAUACCAGCCCGGAAACGGGCCCUUGGCAGCGCACAUGAGGAUCACCCAUGUCAUGUU | – | – | 19.4 | 26.2 | – |
| ACGAACUGUAGUGAUACCAGACGUACAUGAGGAUCACCCAUGUUGUAAACAUGGUGAAUAGUCCCUUGGCAGCACAGUUAGUUCG | – | – | 182 | 738 | – |
| ACGUCCCGUUUACUCGUGGGUUAGGUCGAUACCAGUAUUCAAACUUACCCUUGGCAGCGACAUGAGGAUCACCCAUGUGCGAAGA | – | – | 17.6 | 99.5 | – |
| GCACUACAUGAGGAUCACCCAUGUGCAGAUACCAGAGGUGUAUGCCUCCCUUGGCAGCUGCGUCGCUCUGGAAGCCUAUUGGUUU | 15.6 | 20.9 | – | – | – |
| ACUCGGUGUUUGUUGCUCCGAGUACGUGAUACCAGUUAAUUUUAUGGCCCUUGGCAGCAUGGGACAUGAGGAUCACCCAUGUUUA | 375 | 396 | – | – | – |
| CGCUACGUAACUGAUACCAGUGUACUGACAUGAGGAUCACCCAUGUUGGGUUUUGUUGUACACCCUUGGCAGCAGAAUCGUAGCG | – | – | 70.3 | 95.3 | – |
| UCGACAGUGAACGAUACCAGCGUCACGUGGCCGGUGGUCACAUGAGGAUCACCCAUGUAACGCCCUUGGCAGCGUGCACGUAUCC | – | – | 26.1 | 184 | – |

| Sequence | apparent Kd (MS2 coat protein [1]; [3]) [nM] | apparent Kd (MS2 coat protein [1]; [4]) [nM] | apparent Kd (MS2 coat protein [1]; [5]) [nM] | apparent Kd (MS2 coat protein [1]; [6]) [nM] | also measured |
| --- | --- | --- | --- | --- | --- |
| AUAACAUGAGGAUCACCCAUGUUGAGUGAUACCAGACUAUGUAAUGUCCCUUGGCAGCACAAGUAAAGUUAUAAAUAAUGAUAGA | 57.2 | 25.1 | – | – | – |
| GAUGAUAUUGCAGAUACCAGACACAUGAGGAUCACCCAUGUCGUUGGGUCGCUGGGUCGUGUCCCUUGGCAGCUGCGAUAUCAUC | – | – | 30.7 | 263 | – |
| AAUAACAUGAGGAUCACCCAUGUAAAAGAUACCAGAGUGAUGAUCCUCCCUUGGCAGCUUAAUAACGCUAUUGGAAACAAUAGCG | 78.2 | 122 | – | – | – |
| AGAUUACAUGUUUUAAUAAGAUAAACUGAUACCAGUGUAUAUAUUCACCCUUGGCAGCAGCAACAUGAGGAUCACCCAUGUAUUA | 16 | 15.2 | – | – | – |
| UCCUUAGAUACUGAUACCAGACUACAGUAAACAUGAGGAUCACCCAUGUUUGAUCACUAAGUCCCUUGGCAGCAGGUACAUGGGA | 11.3 | 9.08 | – | – | – |
| AUUAAUUGUCGUGAUACCAGACAUACAUGAGGAUCACCCAUGUUAAGUAACAUUUUUUAUGUCCCUUGGCAGCACUUUUUAAUUA | 19.4 | 11.5 | – | – | – |
| AUAUUAAAGAGUGAUACCAGACUACAUGAGGAUCACCCAUGUUACAUUUAAAUAUCAUUUGUCCCUUGGCAGCACAUUAAGUACA | – | – | 17.4 | 13.3 | – |
| ACAUGAGGAUCACCCAUGUUCCUCAUUGAUACCAGUGAAUUUAGACGCCCUUGGCAGCGAGUUUAAGAAGAAGAAGUUUUUUUUU | – | – | 667 | 895 | – |
| CAAACAUGAGGAUCACCCAUGUAAUCAGAUACCAGUGACGAAAGUCACCCUUGGCAGCUGAGUACAUAUUGGCAGAGGUGUUUGA | – | – | 67 | 75 | – |
| UAUUGCAAUGUGAGGAUAUCUCAAGAAAAGACAAGAGAGAAGGCACAUGAGGAUCACCCAUGUUAGAAACAAAA | – | – | – | – | apparent Kd (MS2 coat protein [2]; [7]): 19.3 nM; apparent Kd (MS2 coat protein [2]; [8]): 110 nM |
| GGAUUCAGAGGAUAUACAUGAGGAUCACCCAUGUCAUUCAGCCAAGAUAUGUGUUUCAGUAGAAGGCUGAUCGG | – | – | – | – | apparent Kd (MS2 coat protein [2]; [7]): 22.3 nM; apparent Kd (MS2 coat protein [2]; [8]): 18 nM |
| UACAAGCAAGGAUAUACAUGAGGAUCACCCAUGUGGAGAGCCAGCAAAUUCCGGAAAUGUAGAAGGUGCCACAA | – | – | – | – | apparent Kd (MS2 coat protein [2]; [7]): 34.4 nM; apparent Kd (MS2 coat protein [2]; [8]): 32.8 nM |
| AUAUAAACGCAGAAGGAUCGUUUCCUUUAAAUGAUAGGAUAUGCCAACCUUGACAUGAGGAUCACCCAUGUGUUACUCUGUUUU | – | – | – | – | apparent Kd (MS2 coat protein [2]; [7]): 113 nM; apparent Kd (MS2 coat protein [2]; [8]): 98.2 nM |
| AGCACGAGCGCAGGAUAUGCAUAACCCGUAGCUGCAGAAGGGCGACAUGAGGAUCACCCAUGUAUAUCCAGAACUACAAUCUGA | – | – | – | – | apparent Kd (MS2 coat protein [2]; [9]): 35.8 nM; apparent Kd (MS2 coat protein [2]; [10]): 33 nM |
| GCAUAAGAUCAGAAGGGUAAUUUGUAACAACAUACAGGAUAUGAGGAAACAUGAGGAUCACCCAUGUGAAGCGAAAACAGAAAU | – | – | – | – | apparent Kd (MS2 coat protein [2]; [9]): 15.5 nM; apparent Kd (MS2 coat protein [2]; [10]): 11.4 nM |
| UGACUGUCGAAAGGAUAUGGUCGCACGCACACAUCAGUGUUUCACAUGAGGAUCACCCAUGUGGUCCAGAAGGUUCAUAAAUAU | – | – | – | – | apparent Kd (MS2 coat protein [2]; [9]): 197 nM; apparent Kd (MS2 coat protein [2]; [10]): 122 nM |
| UUCACAGUGCAAGGAUAUGACAGUUUACAUGAGGAUCACCCAUGUUGGUCCUAUUCAGAAUGAGAUCAGAAGGUGCUAAUAUGU | – | – | – | – | apparent Kd (MS2 coat protein [2]; [7]): 18.6 nM; apparent Kd (MS2 coat protein [2]; [8]): 36.1 nM |
| UGCUUUUACGGAGGAUAUCUUUGGUCGUUAUGAAGAGAAGGCCGUCCUAACAUGAGGAUCACCCAUGUAUCUCAUUACAGUCUC | – | – | – | – | apparent Kd (MS2 coat protein [2]; [9]): 22.9 nM; apparent Kd (MS2 coat protein [2]; [10]): 16.3 nM |
| GGGACCACUCUUGGGCCGCUGACAUGAGGAUCACCCAUGUAUAGAAGGAGGGUGGCUAAUCACACCUAGGAUAUAUACAAGACU | – | – | – | – | apparent Kd (MS2 coat protein [2]; [7]): 12 nM; apparent Kd (MS2 coat protein [2]; [8]): 11 nM |
| GAUGAGCGCACGGGAAUAAACAUGAGGAUCACCCAUGUCGUUAGAAGGGUAUUCGCCGGGACCAUACAGGAUAUAACGCGUCAC | – | – | – | – | apparent Kd (MS2 coat protein [2]; [9]): 25.7 nM; apparent Kd (MS2 coat protein [2]; [10]): 21 nM |
| GUCUCUCGCUUAGGAUAUCAGCACGAUUAUCCCUGAGAAGGAAGUGACAGACAUGAGGAUCACCCAUGUAUCCAAGGUUCGAAG | – | – | – | – | apparent Kd (MS2 coat protein [2]; [7]): 15.6 nM; apparent Kd (MS2 coat protein [2]; [8]): 15 nM |
| AUUGACUCAGAGAAGGGACUCAACAUGAGGAUCACCCAUGUUCUUUCGAAUAAAGGCUCUUAGGGUCAGGAUAUCUGUACGUAA | – | – | – | – | apparent Kd (MS2 coat protein [2]; [9]): 9.6 nM; apparent Kd (MS2 coat protein [2]; [10]): 9.99 nM |
